Source: ChEMBL document CHEMBL1649161, “Pharmacokinetics of EDP-420 after ascending single oral doses in healthy adult volunteers” (Antimicrob Agents Chemother, 2009)
≈ marks a conversion by molar mass, not a printed value.

Key:
Homo sapiens = test: Toxicity in healthy human assessed as incidence of adverse events at 100 to 1200 mg, po administered as single dose; type: organism-based; details: in vivo
Outline: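 Randomized, double-blind, placebo-controlled single ascending dose study with eight subjects per group (6 drug, 2 placebo of microcrystalline cellulose). Subjects were fasted before dosing. Safety labs were done at 120 h, with a full chemistry panel also at 72 and 96 h for the top dose. Final evaluation on day 8–10, with adverse events recorded.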

[1] = Half life in healthy human plasma at 1200 mg, po administered as single dose measured after 120 hrs; type: ADME, organism-based
Streptococcus pneumoniae = test: Antimicrobial activity against macrolide-resistant Streptococcus pneumoniae carrying mefA and/or ermB genes; type: functional
[2] = Cmax in healthy human plasma at 1200 mg, po administered as single dose measured after 120 hrs; type: ADME, organism-based; parameters: dose 1200 mg, route oral
Outline: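 Healthy adults (n = 6 per dose) took a single oral suspension fasted (8 h before, 4 h after). Plasma was sampled from 0.25 to 120 h postdose and quantified by validated LC-MS/MS after acetonitrile precipitation (LLOQ 1 ng/ml). Cmax was read directly from observed concentration–time data; the group mean was reported.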

Legionella sp. = test: Antimicrobial activity against Legionella sp.; type: functional

Question: What does the source list for `CC[C@H]1OC(=O)[C@H](C)C(=O)[C@H](C)[C@@H](O[C@@H]2O[C@H](C)C[C@H](N(C)C)[C@H]2O)[C@@]2(C)C[C@@H](C)/C(=N\C(C)=O)[C@H](C)[C@@H](OC/C(=N\OCc3ccc(-n4cccn4)nc3)CO2)[C@]1(C)O` [MODITHROMYCIN]?
Answer: Activity (Homo sapiens): 16.7%; half-life [1]: 20.1 h; MIC (Streptococcus pneumoniae): 0.25 µg/mL (≈ 0.297 µM); Cmax [2]: 1080 ng/mL; MIC90 (Legionella sp.): 0.031 µg/mL (≈ 0.0369 µM)
